Inconclusive results are not listed. Active and inactive are the calls of the source.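 Rule for the calls: active = growth-lowering compounds whose fitted AC50 is at most ten times their top valid dose; inconclusive = flat fit with 30 to 70% inhibition, or unreliable fit; inactive = the rest.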
system: not listed separately; test: growth inhibition of resistant C. albicans CaCi-8, dose response, with fluconazole, powder samples, set 10 (AID 504504); settings: C. albicans CaCi-8 + fluconazole, Alamar Blue growth, 48 h; at 26 µM (top of the series)
In short: (§1)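 Probe or stimulus: fluconazole 8 µg/mL; Assay system: Candida albicans CaCi-8, a fluconazole-resistant clinical strain; Amount: inoculum OD600 0.00015; Medium: defined RPMI 1640 medium with MOPS, glucose, uridine; Schedule: 48 h at 37 °C, then dye 2 h RT; Detection: Alamar Blue fluorescence, excitation 544 nm, emission 590 nm.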

Row | Compound | activity change, negative = growth inhibition
1 | COC(=O)n1nc(-c2ccccc2)c2ccccc21 | 11.4% (inactive)
2 | CCc1nn(CC(=O)OC)c2ccccc12 | -7.82% (inactive)
3 | O=C(O)Cn1c2ccc(F)cc2c2nc3n(c(=O)c21)CCS3 | -8.94% (inactive)
4 | O=C(Cn1c2ccc(F)cc2c2nc3n(c(=O)c21)CCS3)N1CCC(F)(F)C1 | 32% (inactive)
5 | O=C(O)Cn1c2ccccc2c2nc3n(c(=O)c21)CCS3 | -4.73% (inactive)
6 | O=C(Cn1c2ccc(F)cc2c2nc3n(c(=O)c21)CCS3)N1CCC(F)(F)CC1 | 60.6% (inactive)
7 | COC(=O)Cn1nc(C(C)(C)C)c2ccccc21 | -4.79% (inactive)
8 | COC(=O)Cn1nc(C2CC2)c2ccccc21 | -23.8% (inactive)
9 | COC(=O)Cn1nc(-c2cnco2)c2ccccc21 | -17.4% (inactive)
10 | O=C(Cn1c2ccc(F)cc2c2nc3n(c(=O)c21)CCS3)N1CC=CC1 | 65% (inactive)
11 | CC1CCN(CCn2c3ccccc3c3nc4n(c(=O)c32)CCS4)CC1 | -17.5% (inactive)
12 | O=C(Cn1c2ccc(F)cc2c2nc3n(c(=O)c21)CCS3)N1CCCC1 | 15.4% (inactive)

system: C. albicans CaCi-8 + fluconazole, Alamar Blue growth, 48 h; test: as above; settings: not given
In short: as §1

Row | Compound | AC50
13 | c1ccc(-c2nn(Cc3nnco3)c3ccccc23)cc1 | 21800 nM
14 | COC(=O)Cn1nc(-c2cscn2)c2ccccc21 | 18300 nM
15 | COC(=O)Cn1nc(-c2cccc(F)c2)c2ccccc21 | 1840 nM
16 | COC(=O)Cn1c2ccc(F)cc2c2nc3n(c(=O)c21)CCS3 | 2990 nM
17 | COC(=O)Cn1nc(-c2cccc(OC)c2)c2ccccc21 | 607 nM
18 | O=C(Cn1c2ccccc2c2nc3n(c(=O)c21)CCS3)N1CCCCC1 | 2170 nM
19 | COC(=O)Cn1nc(-c2cccc(C)c2)c2ccccc21 | 702 nM
20 | CC1(O)CN(C(=O)Cn2c3ccccc3c3nc4n(c(=O)c32)CCS4)C1 | > 26000 nM (inactive)
21 | O=C(Cn1c2ccccc2c2nc3n(c(=O)c21)CCS3)N1CCCC1 | 1970 nM
22 | O=C(Cn1c2ccccc2c2nc3n(c(=O)c21)CCS3)N1CC=CC1 | 2020 nM
23 | O=C(Cn1c2ccccc2c2nc3n(c(=O)c21)CCS3)N1CCC(F)(F)C1 | 6690 nM
24 | COC(=O)Cn1nc(C2CCCCC2)c2ccccc21 | 3440 nM

Source: PubChem BioAssay AID504504 (Broad Institute, 2011)
